From ChEMBL document CHEMBL1149086, “Antimalarial and antitumor evaluation of novel C-10 non-acetal dimers of 10beta-(2-hydroxyethyl)deoxoartemisinin” (J Med Chem, 2004)

Experiments:
Plasmodium falciparum = test: In vitro antimalarial activity against Plasmodium falciparum HB3 by [3H]hypoxanthine uptake; type: functional, organism-based
COLO 205 [1] = test: inhibition against colon COLO 205 cancer cell line; type: functional; details: Homo sapiens
SR [2] = test: Concentration of the drug required to achieve 50% cytotoxicity against leukemia SR cell line; type: cell-based; details: human
HCC 2998 [3] = test: Concentration of the drug required to achieve 50% cytotoxicity against colon HCC2998 cancer cell line; type: cell-based; details: human
RPMI-8226 [4] = test: Concentration required to achieve total growth inhibition against leukemia RPMI-8226 cell line; type: functional; details: Homo sapiens
T47D [5] = test: Concentration required to achieve total growth inhibition against breast T-47D cancer cell line; type: functional; details: Homo sapiens
Jurkat = test: Inhibitory concentration against Jurkat cells; type: functional, cell-based; details: Homo sapiens
Procedure, shortened: (§1)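 HL60 (2.5 × 10⁴/well) or Jurkat (1 × 10⁵/well) in RPMI-1640 with 10% FBS and 1% L-glutamine, 5% CO2, 37 °C. Exposed to 10⁻¹⁰–10⁻⁴ M for 72 h, final DMSO below 0.5% v/v. [3H]-thymidine (0.5 μCi) added for the final 24 h. Incorporation counted by β-scintillation.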

Malme-3M [6] = test: Concentration required to achieve total growth inhibition against melanoma MALME-3M cell line; type: functional; details: Homo sapiens
CCRF-CEM [7] = test: Concentration of the drug required to achieve 50% cytotoxicity against leukemia CCRF-CEM cell line; type: cell-based; details: human
SK-MEL-5 [8] = test: Concentration required to achieve total growth inhibition against melanoma SK-MEL-5 cell line; type: functional; details: Homo sapiens
KM12 [9] = test: Concentration required to achieve total growth inhibition against colon KM12 cancer cell line; type: functional; details: Homo sapiens
MCF7 [10] = test: Concentration of the drug required to achieve 50% cytotoxicity against breast MCF-7 cancer cell line; type: cell-based; details: human
UACC-62 [11] = test: Concentration required to achieve total growth inhibition against melanoma UACC-62 cell line; type: functional; details: Homo sapiens
SW-620 [12] = test: Concentration of the drug required to achieve 50% cytotoxicity against colon SW-620 cancer cell line; type: cell-based; details: human
UACC-62 [13] = test: Concentration of the drug required to achieve 50% cytotoxicity against melanoma UACC-62 cell line; type: cell-based; details: human
HT-29 [14] = test: Concentration required to achieve total growth inhibition against colon HT-29 cancer cell line; type: functional; details: Homo sapiens
K562 [15] = test: inhibition against leukemia K-562 cell line; type: functional; details: Homo sapiens
COLO 205 [16] = test: Concentration required to achieve total growth inhibition against colon COLO 205 cancer cell line; type: functional; details: Homo sapiens
HCT-116 [17] = test: inhibition against colon HCT116 cancer cell line; type: functional; details: Homo sapiens
HL-60 [18] = test: Concentration required to achieve total growth inhibition against leukemia HL-60(TB) cell line; type: functional; details: Homo sapiens
NCI/ADR-RES [19] = test: Concentration of the drug required to achieve 50% cytotoxicity against breast NCI/ ADR-RES cancer cell line; type: cell-based; details: human
PC-3 [20] = test: Concentration required to achieve total growth inhibition against prostate PC-3 cell line; type: functional; details: Homo sapiens
LOX IMVI [21] = test: inhibition against melanoma LOX IMVI cell line; type: functional; details: Homo sapiens
NCI/ADR-RES [22] = test: Concentration required to achieve total growth inhibition against breast NCI/ ADR-RES cancer cell line; type: functional; details: Homo sapiens
SW-620 [23] = test: Concentration required to achieve total growth inhibition against colon SW-620 cancer cell line; type: functional; details: Homo sapiens
SK-MEL-5 [24] = test: inhibition against melanoma SK-MEL-5 cell line; type: functional; details: Homo sapiens
MCF7 [25] = test: Concentration required to achieve total growth inhibition against breast MCF-7 cancer cell line; type: functional; details: Homo sapiens
RPMI-8226 [26] = test: inhibition against leukemia RPMI-8226 cell line; type: functional; details: Homo sapiens
CCRF-CEM [27] = test: inhibition against leukemia CCRF-CEM cell line; type: functional; details: Homo sapiens
MOLT-4 [28] = test: Concentration of the drug required to achieve 50% cytotoxicity against leukemia MOLT-4 cell line; type: cell-based; details: human
HT-29 [29] = test: Concentration of the drug required to achieve 50% cytotoxicity against colon HT-29 cancer cell line; type: cell-based; details: human
PC-3 [30] = test: inhibition against prostate PC-3 cell line; type: functional; details: Homo sapiens
MCF7 [31] = test: inhibition against breast MCF-7 cancer cell line; type: functional; details: Homo sapiens
MOLT-4 [32] = test: Concentration required to achieve total growth inhibition against leukemia MOLT-4 cell line; type: functional; details: Homo sapiens
HCT-15 [33] = test: Concentration of the drug required to achieve 50% cytotoxicity against colon HCT-15 cancer cell line; type: cell-based; details: human
LOX IMVI [34] = test: Concentration required to achieve total growth inhibition against melanoma LOX IMVI cell line; type: functional; details: Homo sapiens
Malme-3M [35] = test: Concentration of the drug required to achieve 50% cytotoxicity against melanoma MALME-3M cell line; type: cell-based; details: human
HCT-116 [36] = test: Concentration required to achieve total growth inhibition against colon HCT116 cancer cell line; type: functional; details: Homo sapiens
SR [37] = test: inhibition against leukemia SR cell line; type: functional; details: Homo sapiens
NCI/ADR-RES [38] = test: inhibition against breast NCI/ ADR-RES cancer cell line; type: functional; details: Homo sapiens
SK-MEL-5 [39] = test: Concentration of the drug required to achieve 50% cytotoxicity against melanoma SK-MEL-5 cell line; type: cell-based; details: human
HL-60 [40] = test: Inhibitory concentration against HL60 cells; type: functional, cell-based; details: Homo sapiens; procedure, shortened: as §1
SW-620 [41] = test: inhibition against colon SW-620 cancer cell line; type: functional; details: Homo sapiens
K562 [42] = test: Concentration required to achieve total growth inhibition against leukemia K-562 cell line; type: functional; details: Homo sapiens
SR [43] = test: Concentration required to achieve total growth inhibition against leukemia SR cell line; type: functional; details: Homo sapiens
HT-29 [44] = test: inhibition against colon HT-29 cancer cell line; type: functional; details: Homo sapiens
KM12 [45] = test: Concentration of the drug required to achieve 50% cytotoxicity against colon KM12 cancer cell line; type: cell-based; details: human
LOX IMVI [46] = test: Concentration of the drug required to achieve 50% cytotoxicity against melanoma LOX IMVI cell line; type: cell-based; details: human
HCT-116 [47] = test: Concentration of the drug required to achieve 50% cytotoxicity against colon HCT116 cancer cell line; type: cell-based; details: human
PC-3 [48] = test: Concentration of the drug required to achieve 50% cytotoxicity against prostate PC-3 cell line; type: cell-based; details: human
UACC-62 [49] = test: inhibition against melanoma UACC-62 cell line; type: functional; details: Homo sapiens
HCC 2998 [50] = test: Concentration required to achieve total growth inhibition against colon HCC2998 cancer cell line; type: functional; details: Homo sapiens
KM12 [51] = test: inhibition against colon KM12 cancer cell line; type: functional; details: Homo sapiens
T47D [52] = test: inhibition against breast T-47D cancer cell line; type: functional; details: Homo sapiens
Malme-3M [53] = test: inhibition against melanoma MALME-3M cell line; type: functional; details: Homo sapiens
HCT-15 [54] = test: inhibition against colon HCT-15 cancer cell line; type: functional; details: Homo sapiens
MOLT-4 [55] = test: inhibition against leukemia MOLT-4 cell line; type: functional; details: Homo sapiens
CCRF-CEM [56] = test: Concentration of the drug required to achieve 50% cytotoxicity against leukemia HL-60(TB) cell line; type: cell-based; details: human
COLO 205 [57] = test: Concentration of the drug required to achieve 50% cytotoxicity against colon COLO 205 cancer cell line; type: cell-based; details: human
HL-60 [58] = test: inhibition against leukemia HL-60(TB) cell line; type: functional; details: Homo sapiens
RPMI-8226 [59] = test: Concentration of the drug required to achieve 50% cytotoxicity against leukemia RPMI-8226 cell line; type: cell-based; details: human
T47D [60] = test: Concentration of the drug required to achieve 50% cytotoxicity against breast T-47D cancer cell line; type: cell-based; details: human
CCRF-CEM [61] = test: Concentration required to achieve total growth inhibition against leukemia CCRF-CEM cell line; type: functional; details: Homo sapiens
HCC 2998 [62] = test: inhibition against colon HCC2998 cancer cell line; type: functional; details: Homo sapiens
HCT-15 [63] = test: Concentration required to achieve total growth inhibition against colon HCT-15 cancer cell line; type: functional; details: Homo sapiens

## COP(=O)(OCC[C@H]1O[C@@H]2OC3(C)CC[C@H]4[C@H](C)CC[C@@H]([C@H]1C)[C@@]24OO3)OCC[C@H]1O[C@@H]2OC3(C)CC[C@H]4[C@H](C)CC[C@@H]([C@H]1C)[C@@]24OO3 (single isomer, unassigned)
Plasmodium falciparum
  IC50: 0.09 nM
COLO 205 [1]
  GI50: < 0.01 µM
SR [2]
  LC50: > 100 µM
HCC 2998 [3]
  LC50: 52.9 µM
RPMI-8226 [4]
  TGI: 13.7 µM
T47D [5]
  TGI: < 10 µM
Jurkat
  IC50: 7.7 µM
Malme-3M [6]
  TGI: 32.6 µM
CCRF-CEM [7]
  LC50: 100 µM
SK-MEL-5 [8]
  TGI: 15.2 µM
KM12 [9]
  TGI: 12.6 µM
MCF7 [10]
  LC50: 72.2 µM
UACC-62 [11]
  TGI: 18.4 µM
SW-620 [12]
  LC50: 40 µM
UACC-62 [13]
  LC50: 42.9 µM
HT-29 [14]
  TGI: 12.6 µM
K562 [15]
  GI50: < 0.01 µM
COLO 205 [16]
  TGI: 0.21 µM
HCT-116 [17]
  GI50: 1.85 µM
HL-60 [18]
  TGI: 1 µM
NCI/ADR-RES [19]
  LC50: 75.5 µM
PC-3 [20]
  TGI: 18.8 µM
LOX IMVI [21]
  GI50: < 0.01 µM
NCI/ADR-RES [22]
  TGI: 22.1 µM
SW-620 [23]
  TGI: 12.6 µM
SK-MEL-5 [24]
  GI50: 0.199 µM
MCF7 [25]
  TGI: 18.3 µM
RPMI-8226 [26]
  GI50: < 0.01 µM
CCRF-CEM [27]
  GI50: 0.769 µM
MOLT-4 [28]
  LC50: 33.5 µM
HT-29 [29]
  LC50: 40 µM
PC-3 [30]
  GI50: < 0.01 µM
MCF7 [31]
  GI50: 0.0503 µM
MOLT-4 [32]
  TGI: 9.8 µM
HCT-15 [33]
  LC50: 38.7 µM
LOX IMVI [34]
  TGI: 16.4 µM
Malme-3M [35]
  LC50: > 100 µM
HCT-116 [36]
  TGI: 32.6 µM
SR [37]
  GI50: < 0.01 µM
NCI/ADR-RES [38]
  GI50: 0.994 µM
SK-MEL-5 [39]
  LC50: 38.9 µM
HL-60 [40]
  IC50: 0.143 µM
SW-620 [41]
  GI50: < 0.01 µM
K562 [42]
  TGI: 1.17 µM
SR [43]
  TGI: 2.84 µM
HT-29 [44]
  GI50: < 0.01 µM
KM12 [45]
  LC50: 40 µM
LOX IMVI [46]
  LC50: 52.9 µM
HCT-116 [47]
  LC50: > 100 µM
PC-3 [48]
  LC50: 70.3 µM
UACC-62 [49]
  GI50: 0.486 µM
HCC 2998 [50]
  TGI: 16.4 µM
KM12 [51]
  GI50: < 0.01 µM
T47D [52]
  GI50: < 0.01 µM
Malme-3M [53]
  GI50: 0.0474 µM
HCT-15 [54]
  GI50: < 0.01 µM
MOLT-4 [55]
  GI50: < 0.01 µM
CCRF-CEM [56]
  LC50: 20 µM
COLO 205 [57]
  LC50: 2.59 µM
HL-60 [58]
  GI50: < 0.01 µM
RPMI-8226 [59]
  LC50: > 100 µM
T47D [60]
  LC50: 25.6 µM
CCRF-CEM [61]
  TGI: 30 µM
HCC 2998 [62]
  GI50: 1.25 µM
HCT-15 [63]
  TGI: 14.4 µM
